# E-sel inducer: induces E-selectin expression in human endothelial cells; actives 0.37% (n = 260,000); activation, % at 7.58 µM; P16581; HUVEC E-selectin immunofluorescence imaging; normalized: neutral wells 0, TNF-alpha wells 100; AID 686992;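 active = mean E-selectin-positive cell signal at least 10% of the positive control, reached in at least 60% of replicates, without over 20% cell loss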
#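 Test system – human umbilical vein endothelial cells (HUVEC), E-selectin induction · Input – 3,000 HUVEC seeded per well · Buffer or medium – EGM-2, gelatin · Compound dosing – single-point compound dose · Detection – immunofluorescence imaging · Measure – percent E-selectin-positive cells · Controls – TNF-alpha high, DMSO low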
# ERAP1 HTS inh: blocks human ERAP1 aminopeptidase activity | actives 0.15% (n = 340,000) | Q9NZ08 | inhibition, % at 10.7 µM | AID 652197 | recombinant ERAP1, Leu-AMC fluorescence, 60 min;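 active = mean replicate inhibition of at least 30%, or all replicates individually reaching that 30% level; inactive = mean below 30% and not every replicate reaching it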;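 note: 0% = neutral control wells and 100% = L-leucinethiol positive control wells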
# SIRT5 inh: blocks human SIRT5 desuccinylation of peptide. Q9NXA8. inhibition, % at 15 µM. Purified SirT5, succinyl-peptide AMC, trypsin-coupled fluorescence. AID 652115. actives 1.1% (n = 330,000); in the data active = inhibition above about 15%
# MLL AF4-AF9 inh: blocks AF4 peptide binding to human AF9. inhibition, % at 10 µM. actives 0.47% (n = 350,000). P42568. AlphaScreen, biotin-AF4 peptide binding to FLAG-AF9;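 active = every replicate reaching a set inhibition limit, whatever the replicate mean, cut at about 25% in these data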;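 note: 0% = plate neutral control median and 100% = total signal loss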
# Target sequence (P42568 whole entry, looked up): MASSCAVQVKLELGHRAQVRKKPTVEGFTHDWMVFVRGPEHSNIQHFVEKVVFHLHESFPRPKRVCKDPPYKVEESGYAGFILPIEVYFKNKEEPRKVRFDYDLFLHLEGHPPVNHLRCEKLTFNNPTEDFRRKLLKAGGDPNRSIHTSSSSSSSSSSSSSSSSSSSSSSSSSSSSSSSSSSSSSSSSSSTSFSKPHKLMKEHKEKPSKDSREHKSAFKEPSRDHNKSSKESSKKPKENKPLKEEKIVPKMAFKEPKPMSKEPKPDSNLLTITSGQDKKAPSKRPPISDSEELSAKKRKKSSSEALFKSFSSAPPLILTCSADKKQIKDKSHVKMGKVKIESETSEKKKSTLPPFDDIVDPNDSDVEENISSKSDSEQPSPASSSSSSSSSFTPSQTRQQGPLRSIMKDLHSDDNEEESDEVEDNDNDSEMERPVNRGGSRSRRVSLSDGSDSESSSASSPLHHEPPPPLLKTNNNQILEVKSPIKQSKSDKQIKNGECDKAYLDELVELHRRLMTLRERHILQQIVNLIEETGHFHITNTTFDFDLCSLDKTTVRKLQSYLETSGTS
# rRNA inh HTS: selective bacterial rRNA inhibition in E. coli; E. coli WT GFP vs humanized-ribosome RFP mutants, fluorescence, 24 h; stronger effect = lower value; DMSO median 0, no signal -100; AID 720706; actives 1.6% (n = 350,000); GFP signal change (wild-type ribosome), % (test concentration not listed);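 active = significant combined selectivity score with lowered wild-type GFP, culture density cut under 30%, mutant RFP and density less affected; inactive = any of these conditions unmet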
# S100A4 MyoIIA: S100A4-myosin IIA interaction inhibition. inhibition, % at 10.7 µM. P26447. S100A4/TAMRA-MyoIIA peptide fluorescence polarization. actives 0.14% (n = 360,000). AID 652163;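 active = mean inhibition of at least 70% across replicates, with every replicate also reaching that level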
#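 Material: S100A4 monomer protein | Medium: HEPES pH 7.2 with CaCl2, KCl, NaCl, DTT, Triton | Reagent: Labelled myosin peptide probe, 5 nM | Doses: One dose per compound | Times: 5 min incubation before reading | Benchmarks: Neutral control DMSO, positive control TFP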
# Starred values were filed as active, the others as inactive; ? = inconclusive; · = no result given. A selection: hits, their analogues and other compounds. The true share with any hit is near 3.4%.
SMILES,E-sel inducer,ERAP1 HTS inh,SIRT5 inh,MLL AF4-AF9 inh,rRNA inh HTS,S100A4 MyoIIA
Cc1[nH]c2ccccc2c1N=Nc1c(C)n(C)n(-c2ccccc2)c1=O,·,-0.5,0.4,4.8,17.9,-6.3
CN1CCN(C2Cc3ccccc3Sc3cc(C(F)(F)F)ccc32)CC1 (centres undefined),-0.1,18.5,-1.1,26.2*,-51.0,-1.9
C[C@H]1CCCCO[C@@H](CN(C)Cc2ccncc2)[C@@H](C)CN([C@@H](C)CO)C(=O)c2cc(NC(=O)Nc3ccc4c(c3)OCO4)ccc2O1,0.1,0.3,-0.8,11.0,-1.4,5.6
Cc1ccc2nc3c(cc(S(=O)(=O)c4ccccc4)c(=N)n3Cc3ccco3)c(=O)n2c1,-4.1,-60.3,-1.2,-2.6,-21.1*,-0.5
O=C(Nc1cccc(Cl)c1)c1ccc(Cn2cc(Cl)cn2)cc1,·,-2.0,·,1.8,-26.1*,-2.0
Cc1noc(C)c1NC(=O)Nc1ccc2c(c1)C(=O)N([C@H](C)CO)C[C@H](C)[C@@H](CN(C)S(=O)(=O)c1c(C)noc1C)OCCCC[C@H](C)O2,0.1,0.2,-4.1,-6.2,5.0,-13.1
FC(F)(F)c1ccccc1/C=N/N1CCN(Cc2ccccc2)CC1,0.2,5.0,-1.2,12.3,-21.2,-4.6
O=C(Nc1cccnc1)c1cccc(S(=O)(=O)Nc2ccccc2F)c1,·,-2.6,0.8,1.1,0.7,3.8
O=C(NC1CCCC1)C1CCC(CNS(=O)(=O)c2cccs2)CC1 (centres undefined),-0.3,·,·,·,·,·
C/C(=N\NC(=O)COc1ccc(C)cc1[N+](=O)[O-])c1cccs1,·,-0.9,-3.4,-0.7,6.0,-0.1
COC(=O)c1ccccc1NC(=O)N1CCN(c2ccc(OC)cc2)CC1,·,-1.0,-3.1,-6.0,-25.8,-10.3
C[C@@H]1CCCCO[C@H](CN(C)S(=O)(=O)c2ccc(Cl)cc2)[C@@H](C)CN([C@@H](C)CO)C(=O)c2cc(NS(=O)(=O)c3ccc(F)cc3)ccc2O1,0.4,3.9,-0.1,?,-0.4,120.2*
COc1ccccc1C/C(N)=N/OC(=O)c1cccs1,7.9,-1.8,-2.1,-4.5,-24.6*,-0.3
O=C1NC(=O)C2(COC(c3cccc([N+](=O)[O-])c3)OC2)S1 (centres undefined),533.4*,5.0,-1.6,-0.5,4.4,2.2
Cc1ccc(C(=O)CSc2nnc(CNc3ccc(F)cc3)o2)cc1,-0.1,0.7,1.4,-3.3,-10.8,-3.6
CN(C)CCCN(C(=O)c1ccc2c(c1)CCCC2)c1nc2c(F)cccc2s1,-0.9,-2.4,-5.6,31.9*,-48.1,0.5
CC(C)CC#Cc1ccc2c(c1)O[C@@H](CN(C)C(=O)CC1CC1)[C@H](C)CN([C@H](C)CO)S2(=O)=O,0.2,·,-4.8,·,-18.9,·
O=C(NC1CCCCC1)N[C@@H]1C=C[C@H](CC(=O)N2CCOCC2)O[C@H]1CO,-0.1,-1.8,1.9,-0.5,1.1,-5.0
Cc1nc2ccc(Br)cc2c(=O)n1Cc1cccs1,·,1.3,-9.0,-0.5,-31.8*,-3.3
O=C(NCCc1ccc(C(F)(F)F)cc1)C1CCC(=O)N(CCCc2ccccc2)C1 (centres undefined),·,1.3,-2.5,-0.6,-45.7*,-4.4
COCCNC(=O)c1cc2c(c(-c3cccc(-c4cccc(F)c4)c3)n1)[C@H](CCO)N(S(=O)C(C)(C)C)C2 (some centres undefined),0.3,0.0,36.2*,-1.6,-7.4,-14.2

# Assay outcomes as filed in PubChem BioAssay.
